From ChEMBL document CHEMBL2375268, “Design, synthesis and antiproliferative properties of some new 5-substituted-2-iminobenzimidazole derivatives” (Eur J Med Chem, 2013)

Legend:
HepG2 = test: Antiproliferative activity against human HepG2 cells after 24 hrs by MTS assay; assay type: functional, cell-based; settings: HepG2, 24 h
Method in brief: (§1)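 Compounds taken up in DMSO at 0.5 mg/ml stock, then diluted 1:10, 1:100, 1:1000 and 1:10 000. Cells exposed 24 h; cells in unmodified medium served as control. MTS added, 4 h at 37 °C in 5% CO2/95% air, absorbance read at 490 nm. Viability given as % of untreated control per concentration, mean of three independent assays. IC50 (cancer lines) or EC50 (Lep-3) derived from plotted curves.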

[1] = Antiproliferative activity against human LEP-3 cells after 24 hrs by MTS assay; assay type: cell-based; settings: LEP-3, 24 h; method in brief: as §1
HeLa = test: Antiproliferative activity against human HeLa cells after 24 hrs by MTS assay; assay type: functional, cell-based; method in brief: as §1
MDA-MB-231 = test: Antiproliferative activity against human MDA-MB-231 cells after 24 hrs by MTS assay; assay type: functional, cell-based; settings: MDA-MB-231, 24 h; method in brief: as §1
HT-29 = test: Antiproliferative activity against human HT-29 cells after 24 hrs by MTS assay; assay type: functional, cell-based; settings: HT-29, 24 h; method in brief: as §1

Compound	EC50 (HepG2)	EC50 (HeLa)	EC50 (MDA-MB-231)	EC50 (HT-29)	IC50 (MDA-MB-231)	IC50 (HT-29)	IC50 (HepG2)	IC50 (HeLa)	EC50 [1]
N#CCCCCn1c(=N)n(CCCCC#N)c2cc(C(=O)c3ccccc3)ccc21	94.1 nM	0.015 nM	119 nM	46.7 nM					68 nM
CCCCn1c(=N)n(CCCC)c2cc([N+](=O)[O-])ccc21	142 nM	158 nM	86 nM	177 nM					114 nM
CCOC(=O)Cn1c(=N)n(CC(=O)OCC)c2cc(C(=O)c3ccccc3)ccc21	70.1 nM		0.28 nM			0.64 nM			73 nM

The next lines start with results.

EC50 (HepG2)	EC50 (HeLa)	EC50 (MDA-MB-231)	EC50 (HT-29)	IC50 (MDA-MB-231)	IC50 (HT-29)	IC50 (HepG2)	IC50 (HeLa)	Compound	EC50 [1]
10.2 nM	0.25 nM			6.2 nM	2.83 nM			N=c1n(CC(=O)N/N=C/c2ccc3c(c2)OCO3)c2ccc(C(=O)c3ccccc3)cc2n1CC(=O)N/N=C/c1ccc2c(c1)OCO2	0.21 nM
		17 nM	24.5 nM			7.27 nM	117 nM	N=c1n(CC(=O)N/N=C/c2ccc(F)cc2)c2ccc([N+](=O)[O-])cc2n1CC(=O)N/N=C/c1ccc(F)cc1	12.2 nM
